# Source: ChEMBL document CHEMBL3120083, “Discovery of N-[4-[6-tert-butyl-5-methoxy-8-(6-methoxy-2-oxo-1H-pyridin-3-yl)-3-quinolyl]phenyl]methanesulfonamide (RG7109), a potent inhibitor of the hepatitis C virus NS5B polymerase” (J Med Chem, 2014)
# pEC50: −log10 of the molar value.
# Legend:
# Hepatitis C virus [1] = experiment: Antiviral activity against Hepatitis C virus genotype 1b Con1 infected in human 2209-23 cells after 72 hrs by luciferase reporter gene assay in presence of 40% human serum; type: functional, organism-based, Hepacivirus hominis; conditions: isolate Con1, 2209-23, 72 h
# Hepatitis C virus [2] = experiment: Antiviral activity against Hepatitis C virus genotype 1b clinical isolate RO-8 expressing NS5B assessed as inhibition of viral replication after 4 days by luciferase reporter gene assay; type: functional, organism-based, Hepacivirus hominis; conditions: genotype 1b clinical isolate RO-8, 96 h
# Hepatitis C virus [3] = experiment: Antiviral activity against Hepatitis C virus genotype 1a H77 infected in human 2209-23 cells after 72 hrs by luciferase reporter gene assay in presence of 40% human serum; type: functional, organism-based, Hepacivirus hominis; conditions: genotype 1a H77, 2209-23, 72 h
# [4] = Oral bioavailability in Wistar/Han rat at 30 mg/kg of amorphus MBP compound; type: ADME, organism-based; conditions: in vivo
# Outline: (§1)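 Single oral dose by gavage in 2% Klucel LF in water (the amorphous MBP was made by solvent-controlled co-precipitation with Eudragit L100-55 from DMA into chilled pH 3.0 dilute HCl), n = 3. EDTA blood typically sampled at 0.25, 0.5, 1, 2, 4, 6, 8 and 24 h. Plasma levels by LC/MS/MS after acetonitrile protein precipitation.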
# Hepatitis C virus [5] = experiment: Antiviral activity against Hepatitis C virus genotype 1b Con1 expressing NS5B assessed as inhibition of viral replication after 4 days by luciferase reporter gene assay; type: functional, organism-based, Hepacivirus hominis; conditions: isolate Con1, 96 h
# Hepatitis C virus [6] = experiment: Antiviral activity against Hepatitis C virus genotype 1a clinical isolate RO-38 expressing NS5B assessed as inhibition of viral replication after 4 days by luciferase reporter gene assay; type: functional, organism-based, Hepacivirus hominis; conditions: genotype 1a clinical isolate RO-38, 96 h
# Hepatitis C virus [7] = experiment: Antiviral activity against Hepatitis C virus genotype 1a clinical isolate RO-35 expressing NS5B assessed as inhibition of viral replication after 4 days by luciferase reporter gene assay; type: functional, organism-based, Hepacivirus hominis; conditions: genotype 1a clinical isolate RO-35, 96 h
# [8] = Drug uptake in Wistar/Han rat at 30 mg/kg, po of amorphus MBP compound measured at 8 hrs; type: ADME, organism-based; parameters: dose 30 mg/kg, route oral; conditions: in vivo, read-out: Drug uptake; outline: as §1
# [9] = Volume of distribution at steady state in Wistar/Han rat at 2.6 mg/kg, iv; type: ADME, organism-based; parameters: dose 2.6 mg/kg, route intravenous; conditions: in vivo, read-out: Vdss
# Outline: (§2)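 Single IV bolus by tail vein or jugular cannula in 2% dimethyl acetamide/20% PEG400/23.4% HPBCD, n = 3. EDTA blood taken at typically 0.08, 0.25, 0.5, 1, 2, 4, 6, 8 and 24 h. Plasma assayed by LC/MS/MS after acetonitrile protein precipitation; clearance, Vdss and t1/2 derived from the plasma data.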
# Hepatitis C virus [10] = experiment: Antiviral activity against Hepatitis C virus genotype 1a clinical isolate RO-34 expressing NS5B assessed as inhibition of viral replication after 4 days by luciferase reporter gene assay; type: functional, organism-based, Hepacivirus hominis; conditions: genotype 1a clinical isolate RO-34, 96 h
# [11] = Cmax in Wistar/Han rat at 30 mg/kg, po of amorphus MBP compound; type: ADME, organism-based; parameters: dose 30 mg/kg, route oral; conditions: in vivo; outline: as §1
# Hepatitis C virus [12] = experiment: Antiviral activity against Hepatitis C virus genotype 1b clinical isolate RO-3 expressing NS5B assessed as inhibition of viral replication after 4 days by luciferase reporter gene assay; type: functional, organism-based, Hepacivirus hominis; conditions: genotype 1b clinical isolate RO-3, 96 h
# [13] = Drug uptake in Beagle dog at 30 mg/kg, po of amorphus MBP compound measured at 8 hrs; type: ADME, organism-based, Canis lupus familiaris; parameters: dose 30 mg/kg, route oral; conditions: in vivo, read-out: Drug uptake; outline: as §1
# [14] = Clearance in Wistar/Han rat at 2.6 mg/kg, iv; type: ADME, organism-based; parameters: dose 2.6 mg/kg, route intravenous; conditions: in vivo; outline: as §2
# Hepatitis C virus [15] = experiment: Antiviral activity against Hepatitis C virus genotype 1b clinical isolate RO-10 expressing NS5B assessed as inhibition of viral replication after 4 days by luciferase reporter gene assay; type: functional, organism-based, Hepacivirus hominis; conditions: genotype 1b clinical isolate RO-10, 96 h
# Hepatitis C virus [16] = experiment: Antiviral activity against Hepatitis C virus genotype 1a clinical isolate RO-41 expressing NS5B assessed as inhibition of viral replication after 4 days by luciferase reporter gene assay; type: functional, organism-based, Hepacivirus hominis; conditions: genotype 1a clinical isolate RO-41, 96 h
# Hepatitis C virus [17] = experiment: Antiviral activity against Hepatitis C virus genotype 1a clinical isolate RO-28 expressing NS5B assessed as inhibition of viral replication after 4 days by luciferase reporter gene assay; type: functional, organism-based, Hepacivirus hominis; conditions: genotype 1a clinical isolate RO-28, 96 h
# Hepatitis C virus [18] = experiment: Antiviral activity against Hepatitis C virus genotype 1b clinical isolate RO-4 expressing NS5B assessed as inhibition of viral replication after 4 days by luciferase reporter gene assay; type: functional, organism-based, Hepacivirus hominis; conditions: genotype 1b clinical isolate RO-4, 96 h
# [19] = AUC (0 to infinity) in Wistar/Han rat at 30 mg/kg, po of amorphus MBP compound; type: ADME, organism-based; parameters: time infinity, dose 30 mg/kg, route oral; conditions: plasma; outline: as §1
# [20] = Half life in Wistar/Han rat at 2.6 mg/kg, iv; type: ADME, organism-based; parameters: dose 2.6 mg/kg, route intravenous; conditions: in vivo; outline: as §2
# [21] = Thermodynamic solubility of the compound; type: physicochemical; conditions: read-out: Therm_solubility
# [22] = Volume of distribution at steady state in Beagle dog at 0.86 mg/kg, iv; type: ADME, organism-based, Canis lupus familiaris; parameters: dose 0.86 mg/kg, route intravenous; conditions: in vivo, read-out: Vdss; outline: as §2
# [23] = Half life in Beagle dog at 0.86 mg/kg, iv; type: ADME, organism-based, Canis lupus familiaris; parameters: dose 0.86 mg/kg, route intravenous; conditions: in vivo; outline: as §2
# Hepatitis C virus [24] = experiment: Antiviral activity against Hepatitis C virus genotype 1a H77 expressing NS5B assessed as inhibition of viral replication after 4 days by luciferase reporter gene assay; type: functional, organism-based, Hepacivirus hominis; conditions: genotype 1a H77, 96 h
# [25] = Cmax in Beagle dog at 30 mg/kg, po of amorphus MBP compound; type: ADME, organism-based, Canis lupus familiaris; parameters: dose 30 mg/kg, route oral; conditions: in vivo; outline: as §1
# Hepatitis C virus [26] = experiment: Antiviral activity against Hepatitis C virus genotype 1a clinical isolate RO-33 expressing NS5B assessed as inhibition of viral replication after 4 days by luciferase reporter gene assay; type: functional, organism-based, Hepacivirus hominis; conditions: genotype 1a clinical isolate RO-33, 96 h
# Hepatitis C virus [27] = experiment: Antiviral activity against Hepatitis C virus genotype 1a clinical isolate RO-18 expressing NS5B assessed as inhibition of viral replication after 4 days by luciferase reporter gene assay; type: functional, organism-based, Hepacivirus hominis; conditions: genotype 1a clinical isolate RO-18, 96 h
# [28] = Oral bioavailability in Beagle dog at 30 mg/kg of amorphus MBP compound; type: ADME, organism-based, Canis lupus familiaris; conditions: in vivo; outline: as §1
# Hepatitis C virus [29] = experiment: Antiviral activity against Hepatitis C virus genotype 1b Con1 infected in human 2209-23 cells after 72 hrs by luciferase reporter gene assay; type: functional, organism-based, Hepacivirus hominis; conditions: isolate Con1, 2209-23, 72 h
# Outline: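 Stable GT-1b Con1 subgenomic replicon cell line expressing a renilla luciferase reporter, used as the readout of inhibition. EC50 from luciferase signal, n 2.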
# Hepatitis C virus [30] = experiment: Antiviral activity against Hepatitis C virus genotype 1b clinical isolate RO-7 expressing NS5B assessed as inhibition of viral replication after 4 days by luciferase reporter gene assay; type: functional, organism-based, Hepacivirus hominis; conditions: genotype 1b clinical isolate RO-7, 96 h
# Hepatitis C virus [31] = experiment: Antiviral activity against Hepatitis C virus genotype 1b clinical isolate RO-9 expressing NS5B assessed as inhibition of viral replication after 4 days by luciferase reporter gene assay; type: functional, organism-based, Hepacivirus hominis; conditions: genotype 1b clinical isolate RO-9, 96 h
# Hepatitis C virus [32] = experiment: Antiviral activity against Hepatitis C virus genotype 1b clinical isolate RO-2 expressing NS5B assessed as inhibition of viral replication after 4 days by luciferase reporter gene assay; type: functional, organism-based, Hepacivirus hominis; conditions: genotype 1b clinical isolate RO-2, 96 h
# [33] = AUC (0 to infinity) in Beagle dog at 30 mg/kg, po of amorphus MBP compound; type: ADME, organism-based, Canis lupus familiaris; parameters: time infinity, dose 30 mg/kg, route oral; conditions: plasma; outline: as §1
# [34] = Clearance in Beagle dog at 0.86 mg/kg, iv; type: ADME, organism-based, Canis lupus familiaris; parameters: dose 0.86 mg/kg, route intravenous; conditions: in vivo; outline: as §2
# Hepatitis C virus [35] = experiment: Antiviral activity against Hepatitis C virus genotype 1b clinical isolate RO-1 expressing NS5B assessed as inhibition of viral replication after 4 days by luciferase reporter gene assay; type: functional, organism-based, Hepacivirus hominis; conditions: genotype 1b clinical isolate RO-1, 96 h
compound,measurement,setting,value
COc1ccc(-c2cc(C(C)(C)C)c(OC)c3cc(-c4ccc(NS(C)(=O)=O)cc4)cnc23)c(=O)[nH]1,pEC50,Hepatitis C virus [1],8.42
same,EC90,Hepatitis C virus [1],19 nM
same,pEC50,Hepatitis C virus [2],9.48
same,pEC50,Hepatitis C virus [3],8.00
same,EC90,Hepatitis C virus [3],63 nM
same,bioavailability,[4],26%
same,pEC50,Hepatitis C virus [5],9.49
same,pEC50,Hepatitis C virus [6],8.37
same,pEC50,Hepatitis C virus [7],9.52
same,concentration at 8 h,[8],620 ng/mL
same,Vd,[9],2.2 L/kg
same,pEC50,Hepatitis C virus [10],9.30
same,Cmax,[11],2100 ng/mL
same,pEC50,Hepatitis C virus [12],9.37
same,concentration at 8 h,[13],990 ng/mL
same,clearance,[14],11.4 mL/min/kg
same,pEC50,Hepatitis C virus [15],9.47
same,pEC50,Hepatitis C virus [16],9.22
same,pEC50,Hepatitis C virus [17],9.05
same,pEC50,Hepatitis C virus [18],9.96
same,AUC(0-inf),[19],13800 ng·h/mL
same,half-life,[20],4.3 h
same,solubility thermodynamic,[21],< 1 µg/mL
same,Vd,[22],2.8 L/kg
same,half-life,[23],4.3 h
same,pEC50,Hepatitis C virus [24],9.52
same,Cmax,[25],1500 ng/mL
same,pEC50,Hepatitis C virus [26],9.22
same,pEC50,Hepatitis C virus [27],9.40
same,bioavailability,[28],31%
same,pEC50,Hepatitis C virus [29],9.00
same,pEC50,Hepatitis C virus [30],9.66
same,pEC50,Hepatitis C virus [31],9.47
same,pEC50,Hepatitis C virus [32],9.72
same,AUC(0-inf),[33],23700 ng·h/mL
same,clearance,[34],7.5 mL/min/kg
same,pEC50,Hepatitis C virus [35],9.96
